Only some compounds are listed: those with a hit (about 4.9% of all), similar ones and a draw of the others.
STAT3 act – increases IL-6 driven STAT3 reporter signal. activation (% of control), % at 5.6 µM. actives 0.91% (n = 190,000). U3A cells, IL-6 STAT3-luciferase reporter, luminescence; 100% = signal with IL-6 EC80 alone. AID 871;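 active means activation above the screen-wide mean of compound activation plus 3 SD, cut at about 130% in these data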
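Material: human STAT1-deficient U3A cells with stable STAT3-luciferase reporter / Probe or stimulus: IL-6 stimulus at 33 ng/mL final / Schedule: 1 h compound pre-exposure, 6 h IL-6 stimulation, 37 °C / Technique: luminescence / Read-out basis: percent of IL-6-only median luminescence / Control set: IL-6-only high control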
STAT1 inh – reduces IFN-gamma driven STAT1 reporter signal | inhibition, % at 5.5 µM | actives 0.35% (n = 200,000) | NIH 3T3 STAT1-luciferase reporter, luminescence | AID 920;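 active means inhibition above a set limit, the mean inhibition across all tested compounds plus 3 SD, cut at about 34% in these data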
APP 5'UTR act – APP 5'UTR luciferase reporter activation | SH-SY5Y APP 5'UTR luciferase reporter, luminescence; zero percent = DMSO vehicle wells | activation, % at 2 µM | actives 1% (n = 190,000) | AID 1276;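 active means activation above a set limit, based on mean plus 3 SD of controls, cut at about 140% in these data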
STAT1 activator – activators of IFN-gamma induced STAT1 signaling. NIH 3T3 STAT1-luciferase reporter, luminescence; 100% = IFN-gamma alone, no compound. activation (% of control), % at 5.5 µM. actives 2.6% (n = 200,000). AID 932;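 active means activation above the screen-wide mean activation plus 3 SD, cut at about 130% in these data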
STAT3 inh-1 – STAT3 signaling inhibition; AID 862; U3A cells, IL-6 STAT3-luciferase reporter, luminescence; host cell line lacks STAT1; actives 0.89% (n = 190,000); inhibition, % at 5.5 µM;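 active means inhibition above the mean inhibition across all screened compounds plus 3 SD, cut at about 44% in these data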
NF-kB expr up – compounds increasing NF-kB expression in human neuronal cells; AID 1239; NF-kB reporter expression; hits give high values; actives 1.6% (n = 190,000); fold change at 12.5 µM; in the data active means fold change above about 3.3
STAT3 inh-2 – STAT3 inhibition, confirmation assay. AID 1265. shares compounds with STAT3 inh-1. inhibition, % at 5.7 µM. actives 45% (n = 1,200). U3A cells, IL-6 STAT3 luciferase reporter, luminescence; cell line lacks STAT1;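 active means inhibition above the hit cutoff computed for the primary STAT3 screen, cut at about 44% in these data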
NFkB inh STAT3ct – counter-screen for STAT3 inhibitors: NF-kappaB inhibition; shares compounds with STAT3 inh-1; AID 1308; inhibition, % at 5.7 µM; actives 36% (n = 1,200); HEK293T NF-kB luciferase reporter, TNF-alpha induced;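 active means inhibition above the mean of solvent-only control wells plus 3 SD, cutoff set per campaign, cut at about 13% in these data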
STAT1 inh STAT3c – STAT1 inhibition in STAT3 inhibitor counter-screen; actives 27% (n = 1,200); AID 1317; shares compounds with STAT3 inh-1; inhibition, % at 5.7 µM; NIH 3T3 STAT1-luciferase reporter, IFN-gamma induced, luminescence;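 active means inhibition above the mean plus 3 SD of solvent-only control wells, limit set per screening run, cut at about 16% in these data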
Each line names hits and unclear results; the compound was inactive in the other large screens (follow-up assays come after a bar, where shown).

COCCNS(=O)(=O)c1ccc(C)c(C)c1C	none
O=C(Nc1ccc(S(=O)(=O)N2CCOCC2)cc1)c1ccc(CN2CCc3ccccc3C2)cc1	STAT3 inh-1 83.2 | STAT3 inh-2 87.7 | NFkB inh STAT3ct 42.1 | STAT1 inh STAT3c 33.1
c1ccc2c(c1)CCN(C1=Nc3cccc4cccc1c34)C2	none
Cc1cc(C(=O)COC(=O)c2ccc(Br)o2)c(C)n1Cc1ccco1	none
CCN(CC)C(=O)c1c(NC(=O)c2ccccc2)sc(C)c1C	none
O=C(Cc1c(O)c2ccccc2[nH]c1=O)NC1CCCCCC1	none
CCOc1ccccc1C(=O)Nc1ccc(-n2nncc2C(C)(C)C)cc1	none
C=CCn1c(SCC(=O)Nc2ccc(N(C)C)cc2)nnc1-c1cccc(C)c1	none
CNc1ccccc1C(C)(C)c1cc(-c2ccc(F)cc2)no1	STAT3 inh-1 45.9 | STAT3 inh-2 50.7 | NFkB inh STAT3ct inactive | STAT1 inh STAT3c inactive
COc1cc(OC)nc(NC(=O)COC(=O)c2cccc(Cl)c2)n1	none
CC(=O)c1cn(CC(=O)Nc2ccc(C)cc2C)c2ccccc12	STAT3 inh-1 62.2 | STAT3 inh-2 61.1 | NFkB inh STAT3ct inactive | STAT1 inh STAT3c 21.7
Cc1cc(CN(C)C(=O)c2cc(COc3ccc4ncccc4c3)on2)on1	STAT3 inh-1 58 | STAT3 inh-2 56 | NFkB inh STAT3ct 19 | STAT1 inh STAT3c 19
COc1ccc(Br)cc1/C(C)=N/NC1=NCCN1	STAT3 inh-1 54 | STAT3 inh-2 47 | NFkB inh STAT3ct inactive | STAT1 inh STAT3c inactive
Cc1ccc(S(=O)(=O)c2c(C)nn(C(C)(C)C)c2OC(=O)c2ccc(Br)o2)cc1	none
COc1ccc(-c2noc(CCCC(=O)O)n2)cc1	STAT3 inh-1 57 | STAT3 inh-2 45 | NFkB inh STAT3ct 30 | STAT1 inh STAT3c inactive
Cc1ccc(COC(=O)c2nn(C)c(=O)c3ccccc23)cc1	STAT3 inh-1 52 | STAT3 inh-2 47 | NFkB inh STAT3ct 17 | STAT1 inh STAT3c 21
O=C(Nc1ccc(-c2nc3ccccc3[nH]2)cc1)C1CCCO1 (configuration not stated)	APP 5'UTR act 180, STAT3 inh-1 68, NF-kB expr up 4.6 | STAT3 inh-2 inactive | NFkB inh STAT3ct inactive | STAT1 inh STAT3c inactive
COc1ccc(C(=O)Nc2ccc3c(c2)OCCO3)cc1	APP 5'UTR act 156, STAT3 inh-1 66, NF-kB expr up 6 | STAT3 inh-2 inactive | NFkB inh STAT3ct inactive | STAT1 inh STAT3c inactive
Cc1nc(NCCc2ccc(S(N)(=O)=O)cc2)c2c(C)c(C)sc2n1	STAT3 inh-1 54 | STAT3 inh-2 48 | NFkB inh STAT3ct inactive | STAT1 inh STAT3c 30
Nc1nc(-c2ccco2)nn1S(=O)(=O)c1ccc(Cl)cc1	none
Cc1c(=O)n(OCc2cccc(F)c2)c2ccccc2[n+]1[O-]	none
Cc1ccn2cc(-c3cc4ccccc4oc3=O)nc2c1	STAT3 inh-1 75, NF-kB expr up 5.4 | STAT3 inh-2 44 | NFkB inh STAT3ct 27 | STAT1 inh STAT3c inactive
O=C(c1cc(COc2ccc3ncccc3c2)on1)N1CCCCCC1	STAT3 inh-1 53 | STAT3 inh-2 59 | NFkB inh STAT3ct 13 | STAT1 inh STAT3c inactive
O=C(c1ccc2nc(N3CCOCC3)sc2c1)N1CCN(C(=O)c2ccco2)CC1	none
CC(C)CCNC(=O)CN(C(=O)CCC(=O)Nc1ccccn1)c1ccc(F)c(Cl)c1	none
O=C(NCCc1ccccc1)C1CCC(CNc2nc(=S)[nH]c3ccccc23)CC1 (configuration not stated)	none
O=C(Nc1ccc(N2CCOCC2)nc1)c1ccc(C(F)(F)F)cc1	STAT3 inh-1 61 | STAT3 inh-2 59 | NFkB inh STAT3ct inactive | STAT1 inh STAT3c inactive
CCCCCCCCNC(=S)NCCN1CCCCC1	none
COc1ccc(-c2csc(NC(=O)c3nc(-c4ccccc4)oc3C)n2)cc1	none
Cc1cc(NC(=O)c2ccc3c(c2)OCCO3)ccc1NC(=O)c1cc2ccccc2o1	none

Assay outcomes as filed in PubChem.
